For orientation: half-life means the time in which the quantity being followed falls by half. In general, Vd refers to a proportionality between amount in the body and measured concentration, not a real space. The term Solubility denotes how much of the substance goes into solution per volume. Higher therefore signals a readily soluble substance. The clearance is the volume of plasma or blood freed of the substance per unit of time. Low readings indicate a low capacity for elimination, high ones a high capacity for elimination. The IC50 is the concentration that inhibits the measured activity by half. Low values mean greater potency, high ones weaker potency.

The values that follow come from ChEMBL document CHEMBL1139176, “Tetrazole and ester substituted tetrahydoquinoxalines as potent cholesteryl ester transfer protein inhibitors” (Bioorg Med Chem Lett, 2007).

Tested on in the first data set: not listed separately
Kind of data set: Half life in rat at 2 mg/kg, iv. In kind it is ADME, organism-based. Further details: dose 2 mg/kg, route intravenous. As to conditions: in vivo.
In the case of `CCOC(=O)N1c2ccc(C(F)(F)F)cc2N(C(c2cc(C(F)(F)F)cc(C(F)(F)F)c2)c2nnn(C)n2)C[C@H]1CC` (stereo in doubt; (D2)-55d), the half-life was 2.4 h.

Tested on in the next data set: not listed separately
The experiment in a line: Volume of distribution in rat at 2 mg/kg, iv. In kind it is ADME, organism-based. Set-up: dose 2 mg/kg, route intravenous. As to conditions: in vivo.
`CCOC(=O)N1c2ccc(C(F)(F)F)cc2N(C(c2cc(C(F)(F)F)cc(C(F)(F)F)c2)c2nnn(C)n2)C[C@H]1CC` (stereo in doubt; (D2)-55d) registered a Vd of 2.6 L/kg.

Tested on in a further data set: not listed separately
Kind of data set: Solubility at pH 7.4. In kind it is physicochemical. As to conditions: buffer.
Compound `CCOC(=O)N1c2ccc(C(F)(F)F)cc2N(C(c2cc(C(F)(F)F)cc(C(F)(F)F)c2)c2nnn(C)n2)C[C@H]1CC` (stereo in doubt; (D2)-55d) showed a Solubility of under 0.01 µg/mL.

Tested on in another data set: not listed separately
Kind of data set: Clearance in rat at 2 mg/kg, iv. Type of data set: ADME, organism-based. Set-up: dose 2 mg/kg, route intravenous. As to conditions: in vivo.
In turn, `CCOC(=O)N1c2ccc(C(F)(F)F)cc2N(C(c2cc(C(F)(F)F)cc(C(F)(F)F)c2)c2nnn(C)n2)C[C@H]1CC` (stereo in doubt; (D2)-55d) came in with a clearance of 13 mL/min/kg.

In the next data set the target is T1, Cholesteryl ester transfer protein (Homo sapiens, UniProt P11597).
T1 sequence (P11597 whole entry): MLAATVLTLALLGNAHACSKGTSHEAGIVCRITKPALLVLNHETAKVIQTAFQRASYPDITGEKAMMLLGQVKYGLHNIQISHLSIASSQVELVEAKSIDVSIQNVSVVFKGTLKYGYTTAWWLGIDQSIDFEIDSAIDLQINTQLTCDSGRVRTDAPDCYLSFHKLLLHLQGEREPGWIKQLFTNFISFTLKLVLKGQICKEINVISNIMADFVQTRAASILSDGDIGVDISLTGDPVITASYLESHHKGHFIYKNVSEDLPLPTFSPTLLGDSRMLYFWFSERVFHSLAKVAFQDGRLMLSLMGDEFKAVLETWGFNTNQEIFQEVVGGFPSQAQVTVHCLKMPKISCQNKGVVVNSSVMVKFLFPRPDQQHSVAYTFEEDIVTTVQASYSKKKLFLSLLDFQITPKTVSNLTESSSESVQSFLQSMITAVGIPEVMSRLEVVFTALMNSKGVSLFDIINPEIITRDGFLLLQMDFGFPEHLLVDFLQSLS
Kind of data set: Inhibition of CETP in human plasma. In kind it is cell-free.
Details: not given
In a few lines:
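Radiometric transfer of ³H-cholesteryl ester from HDL to LDL, with human plasma supplying both CETP and LDL. Inhibitor, plasma and ³H-CE-HDL (diluted to 50 cholesterol) were incubated in 4% (v/v) final DMSO for 6 h at 37 °C. The reaction was stopped with 10 U heparin in 0.3 M MnCl₂ (final) to precipitate LDL, then spun at 1000g and supernatant (2/3 of assay volume) removed. IC50 reported.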
`CCOC(=O)N1c2ccc(C(F)(F)F)cc2N(C(c2cc(C(F)(F)F)cc(C(F)(F)F)c2)c2nnn(C)n2)C[C@@H]1CC` (stereo in doubt; (D2)-55c) registered an IC50 of 1.5 µM.

On to `CCNC(=O)N1c2ccc(C(F)(F)F)cc2N(C(c2cc(C(F)(F)F)cc(C(F)(F)F)c2)c2nnn(C)n2)CC1CC` (stereo unspecified), for which the IC50 was 46.4 µM.

In turn, `CCOC(=O)N1c2ccc(C(F)(F)F)cc2N(C(c2cc(C(F)(F)F)cc(C(F)(F)F)c2)c2nnn(CC(N)=O)n2)CC1CC` (stereo in doubt; (D1)-50a) registered an IC50 of 5.22 µM.

The compound `CCCCC(CC)COC(=O)N1c2ccc(C(F)(F)F)cc2N(C(c2cc(C(F)(F)F)cc(C(F)(F)F)c2)c2nnn(C)n2)CC1CC` (stereo unspecified) gave an IC50 of 62.6 µM.

As to `CCOC(=O)N1c2ccc(C(F)(F)F)cc2N(C(c2cc(C(F)(F)F)cc(C(F)(F)F)c2)c2nnn(CCC(=O)OC)n2)CC1CC` (stereo unspecified), the IC50 was determined as 4.42 µM.

In turn, `CCOC(=O)N1c2ccc(C(F)(F)F)cc2N(C(c2cc(C(F)(F)F)cc(C(F)(F)F)c2)c2nnn(CC(N)=O)n2)CC1CC` (stereo in doubt; (D2)-50b) displayed an IC50 of 100 µM.

Compound `CCOC(=O)N1c2ccc(Br)cc2N(C(C(=O)OC)c2cc(C(F)(F)F)cc(C(F)(F)F)c2)CC1CC` (stereo unspecified) had an IC50 of 1.9 µM.

The compound `CCOC(=O)N1c2ccc(C(F)(F)F)cc2N(C(c2cc(C(F)(F)F)cc(C(F)(F)F)c2)c2nnn(CCO)n2)CC1CC` (stereo in doubt; (D2)-46b) returned an IC50 of 2.22 µM. This IC50 and that of the compound before are within 1.5-fold of each other.

As to `CCC1CN(C(c2cc(C(F)(F)F)cc(C(F)(F)F)c2)c2nnn(C)n2)c2cc(C(F)(F)F)ccc2N1C(=O)N(C)C` (stereo unspecified), the IC50 is 100 µM.

Regarding `CCOC(=O)N1c2ccc(C(F)(F)F)cc2N(C(c2cc(C(F)(F)F)cc(C(F)(F)F)c2)c2nnn(CCO)n2)CC1CC` (stereo in doubt; (D1)-46a), the IC50 was determined as 2.26 µM.

On to `CCC1CN(C(c2cc(C(F)(F)F)cc(C(F)(F)F)c2)c2nnn(C)n2)c2cc(C(F)(F)F)ccc2N1C(=O)OCC(C)C` (stereo unspecified), for which the IC50 stood at 0.232 µM.

With `CCOC(=O)N1c2ccccc2N(C(Cc2cc(C(F)(F)F)cc(C(F)(F)F)c2)C(=O)OC)CC1CC` (stereo in doubt; (D1)-10a), the IC50 is over 100 µM.

As for `CCOC(=O)N1c2ccc(C(F)(F)F)cc2N(C(c2cc(C(F)(F)F)cc(C(F)(F)F)c2)c2nnn(C)n2)C[C@H]1CC` (stereo in doubt; (D2)-55d), it took 0.143 µM to reach half-maximal inhibition (IC50). In other words, the sub-micromolar range.

The compound `CCC1CN(C(c2cc(C(F)(F)F)cc(C(F)(F)F)c2)c2nnn(C)n2)c2cc(C(F)(F)F)ccc2N1CC1CCCCC1` (stereo in doubt; (D1)-39a) yielded an IC50 of 1.3 µM. Against the preceding compound, the IC50 is about 9.1-fold higher.

Compound `CCOC(=O)N1c2ccc(C(F)(F)F)cc2N(C(c2cc(C(F)(F)F)cc(C(F)(F)F)c2)c2nnn(C)n2)C[C@H]1CC` (stereo in doubt; (D1)-55a) gave an IC50 of 0.44 µM.

As for `CCC1CN(C(c2cc(C(F)(F)F)cc(C(F)(F)F)c2)c2nnn(C)n2)c2cc(C(F)(F)F)ccc2N1C(=O)NCCO` (stereo in doubt; (D2)-33b), the IC50 is 4.57 µM.

`CCOC(=O)N1c2ccccc2N(C(C(=O)OC)c2cc(C(F)(F)F)cc(C(F)(F)F)c2)CC1CC` (stereo in doubt; (D1)-16a) gave an IC50 of 5 µM. This IC50 and that of the compound before are within 1.5-fold of each other.

Compound `CCOC(=O)N1c2ccc(C(F)(F)F)cc2N(C(c2cc(C(F)(F)F)cc(C(F)(F)F)c2)c2nnn(CC3CC3)n2)CC1CC` (stereo unspecified) returned an IC50 of 4.55 µM.

`CCOC(=O)N1c2ccccc2N(C(Cc2cc(C(F)(F)F)cc(C(F)(F)F)c2)C(=O)OC)CC1CC` (stereo in doubt; (D2)-10b) showed an IC50 of over 100 µM.

`CCOC(=O)N1c2ccc(C(F)(F)F)cc2N(C(c2cc(C(F)(F)F)cc(C(F)(F)F)c2)c2nnn(CC(=O)OC)n2)CC1CC` (stereo unspecified) returned a concentration for half-maximal inhibition (IC50) of 32.5 µM. This lies in the double-digit micromolar range.

As to `CCOC(=O)N1c2cc(Cl)c(Cl)cc2N(C(C(=O)OC)c2cc(C(F)(F)F)cc(C(F)(F)F)c2)CC1CC` (stereo in doubt; (D1)-18a), the midpoint of inhibition, the IC50, lay at 92.5 µM.

As for `CCOC(=O)N1c2ccccc2N(C(Cc2ccccc2)C(=O)OC)CC1CC` (stereo in doubt; (D1)-9a), the IC50 was over 100 µM.

As for `CCOC(=O)N1c2ccccc2N(C(C(=O)OC)c2cc(C(F)(F)F)cc(C(F)(F)F)c2)CC1CC` (stereo in doubt; (D2)-16b), it took 8.6 µM to reach half-maximal inhibition (IC50).

For the compound `CCOC(=O)N1c2ccccc2N(C(Cc2ccccc2)C(=O)OC)CC1CC` (stereo in doubt; (D2)-9b), the IC50 was over 100 µM.

The compound `CCOC(=O)N1c2ccc(C(F)(F)F)cc2N(C(c2cc(C(F)(F)F)cc(C(F)(F)F)c2)c2nnn(CC(=O)OC(C)(C)C)n2)CC1CC` (stereo unspecified) showed an IC50 of 14.6 µM.

Turning to `CCOC(=O)N1c2ccc(C(F)(F)F)cc2N(C(c2cc(C(F)(F)F)cc(C(F)(F)F)c2)c2nnn(CCN(C)C)n2)CC1CC` (stereo unspecified), the half-inhibitory concentration (IC50) stood at 7.81 µM.

For the compound `CCC1CN(C(c2cc(C(F)(F)F)cc(C(F)(F)F)c2)c2nnn(C)n2)c2cc(C(F)(F)F)ccc2N1CC1CCCC1` (stereo unspecified), the concentration for half-maximal inhibition (IC50) stood at 0.854 µM.

In turn, `CCC1CN(C(c2cc(C(F)(F)F)cc(C(F)(F)F)c2)c2nnn(C)n2)c2cc(C(F)(F)F)ccc2N1C(=O)NCCO` (stereo in doubt; (D1)-33a) had an IC50 of 100 µM.

As for `CCCCOC(=O)N1c2ccc(C(F)(F)F)cc2N(C(c2cc(C(F)(F)F)cc(C(F)(F)F)c2)c2nnn(C)n2)CC1CC` (stereo unspecified), half-maximal inhibition (IC50) required 1.11 µM. Compared with the last compound, the IC50 is about 90-fold lower.

The compound `CCC1CN(C(c2cc(C(F)(F)F)cc(C(F)(F)F)c2)c2nnn(C)n2)c2cc(C(F)(F)F)ccc2N1C(=O)OCc1ccccc1` (stereo unspecified) registered a 50% inhibitory concentration (IC50) of 4.4 µM.

The compound `CCC1CN(C(c2cc(C(F)(F)F)cc(C(F)(F)F)c2)c2nnn(C)n2)c2cc(C(F)(F)F)ccc2N1C(=O)N1CCCC1` (stereo unspecified) yielded an IC50 of 100 µM.

The compound `CCOC(=O)N1c2ccc(C(F)(F)F)cc2N(C(c2cc(C(F)(F)F)cc(C(F)(F)F)c2)c2nnn(CC(=O)O)n2)CC1CC` (stereo unspecified) registered an IC50 of 54.6 µM.

`CCOC(=O)N1c2ccc(C(F)(F)F)cc2N(C(C(=O)OC)c2cc(C(F)(F)F)cc(C(F)(F)F)c2)CC1CC` (stereo in doubt; (D2)-22b) displayed an IC50 of 0.56 µM.

The compound `CCOC(=O)N1c2ccc(C(F)(F)F)cc2N(C(c2cc(C(F)(F)F)cc(C(F)(F)F)c2)c2nnn(C)n2)CC1CC` (stereo in doubt; (D1)-28a) registered an IC50 of 0.87 µM.

On to `CCC1CN(C(c2cc(C(F)(F)F)cc(C(F)(F)F)c2)c2nnn(C)n2)c2cc(C(F)(F)F)ccc2N1C[C@H]1CC[C@H](CC(=O)O)CC1` (stereo partly specified), for which the IC50 stood at 2.91 µM.

For the compound `CCC1CN(C(c2cc(C(F)(F)F)cc(C(F)(F)F)c2)c2nnn(C)n2)c2cc(C(F)(F)F)ccc2N1CC1CCCCC1` (stereo in doubt; (D2)-39b), the IC50 stood at 5.7 µM.

With `CCC1CN(C(c2cc(C(F)(F)F)cc(C(F)(F)F)c2)c2nnn(C)n2)c2cc(C(F)(F)F)ccc2N1C(=O)N1CCOCC1` (stereo unspecified), the IC50 was 36.9 µM.

`CCOC(=O)N1c2ccc(C(F)(F)F)cc2N(C(c2cc(C(F)(F)F)cc(C(F)(F)F)c2)c2nnn(C)n2)C[C@@H]1CC` (stereo in doubt; (D1)-55b) displayed a concentration for half-maximal inhibition (IC50) of 47.5 µM.

In the case of `CCOC(=O)N1c2ccc(C(F)(F)F)cc2N(C(c2cc(C(F)(F)F)cc(C(F)(F)F)c2)c2nnn(CCC#N)n2)CC1CC` (stereo unspecified), the midpoint of inhibition, the IC50, lay at 3.42 µM.

For the compound `CCOC(=O)N1c2cc(Cl)c(Cl)cc2N(C(C(=O)OC)c2cc(C(F)(F)F)cc(C(F)(F)F)c2)CC1CC` (stereo in doubt; (D2)-18b), half-maximal inhibition (IC50) was put at 93.4 µM.

`CCOC(=O)N1c2ccc(C(F)(F)F)cc2N(C(C(=O)OC)c2cc(C(F)(F)F)cc(C(F)(F)F)c2)CC1CC` (stereo in doubt; (D1)-22a) registered an IC50 of 0.5 µM.

Compound `CCOC(=O)N1c2ccc(C(F)(F)F)cc2N(C(c2cc(C(F)(F)F)cc(C(F)(F)F)c2)c2nnn(C)n2)CC1CC` (stereo in doubt; (D2)-28b) registered an IC50 of 0.23 µM. This IC50 lies about 2.2-fold lower than the previous one.
